This is a sample that favours compounds with a hit; in the whole collection about 2.2% have one here.
bCat nuc transl – alters nuclear translocation of beta-catenin in HeLa cells; immunofluorescence imaging; nuclear translocation activity, % at 5 µM; 190,000 tested, 0.3% active;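 active means nuclear translocation activity above 50% at 5 µM, with a well cell count of 50 or more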;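 further: per-cell ratio of nuclear to cytoplasmic median beta-catenin stain intensity; plate controls were DMSO negative control for no effect and GSK-3 inhibitor IX positive control for full effect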
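Read-out: Nuclear/cytoplasmic beta-catenin signal ratio, % activation | Assay system: Human HeLa cell line | Times: 24 h compound exposure at 37°C, 5% CO2 | Signal: Fluorescence imaging of beta-catenin antibody stain plus DAPI | Dosing: 5 µM primary, 0.02–20 µM confirmation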
APP transl inh – APP translation inhibition | 190,000 tested, 0.82% active | SH-SY5Y APP 5'UTR-luciferase reporter, luminescence | inhibition, % at 2 µM;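 active means inhibition above a set limit, derived from the sample mean plus 3 SD, cut at about 45% in these data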
BaF3 parental – parental Ba/F3 viability inhibition as JAK2V617F counter-screen | inhibition, % at 5.6 µM | 220,000 tested, 1.1% active | CellTiter-Glo ATP luminescence;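 active means inhibition above a per-campaign cutoff, the mean inhibition of all tested compounds plus 3 SD, cut at about 27% in these data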;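 further: 0% = DMSO wells and 100% = JAK Inhibitor I control wells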
IEC-6 cytotox – kills IEC-6 intestinal cells in KLF5 counter-screen; IEC-6 cytotoxicity, luminescence viability; inhibition, % at 5 µM; 290,000 tested, 0.78% active; AID 1825; in the data active means inhibition above about 22%;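 further: 0% = plate median of test compound wells and 100% = cytotoxic reference compound wells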
Ba/F3 V617F tox – reduce viability of Ba/F3 cells dependent on JAK2V617F; Ba/F3 EpoR-JAK2V617F viability, ATP luminescence; inhibition, % at 5.6 µM; 220,000 tested, 1.1% active; AID 1446;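 active means inhibition above the campaign mean plus 3 SD over all tested compounds, cut at about 24% in these data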;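 further: cytokine-independent growth of Ba/F3 cells driven by EpoR plus mutant JAK2; 0% = DMSO-treated cells and 100% = JAK inhibitor I control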
MT stabilizer – stabilizes microtubules in HeLa cells; HeLa tubulin immunostaining HCS, 24 h; share of cells brighter than vehicle mean+2SD; AID 2205; 200,000 tested, 0.83% active; % tubulin-high responders, % at 10 µM;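 active means plate Z-score above 3 for both tubulin-high and condensed-nucleus cell shares, with cell loss under 80%, at 10 µM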;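 further: anti alpha tubulin signal scored within the nucleus-defined area of each cell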
BaF3 tox 2 – counter-screen for JAK2V617F inhibitors: parental Ba/F3 viability inhibitors. shares compounds with Ba/F3 V617F tox. CellTiter-Glo luminescence; cells kept alive by added IL-3. inhibition, % at 5.6 µM. 580 tested, 31% active. AID 1520;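 active means cell growth inhibition above the hit limit set in the earlier mutant JAK2 cell screen, cut at about 27% in these data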;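 further: plate controls were DMSO-treated cells for no effect and JAK Inhibitor I control wells for full effect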
JAK2V617F conf – confirmation: loss of viability in JAK2V617F-dependent Ba/F3 cells; Ba/F3 EpoR-JAK2V617F viability, CellTiter-Glo luminescence; shares compounds with Ba/F3 V617F tox; 580 tested, 66% active; inhibition, % at 5.6 µM;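 active means mean inhibition above the hit cutoff derived in the earlier primary screen, cut at about 25% in these data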;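 further: 0% = DMSO-treated cells and 100% = JAK inhibitor I control wells; higher means lower luminescence from reduced cell ATP and viability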
* = called active by the depositor; . = no result given.

SMILES | bCat nuc transl | APP transl inh | BaF3 parental | IEC-6 cytotox | Ba/F3 V617F tox | MT stabilizer | BaF3 tox 2 | JAK2V617F conf
C=CCN(CC=C)S(=O)(=O)c1ccc(NC(=S)NC(=O)C2CC2)cc1 | . | . | . | -1.2 | . | . | . | .
CC(NCCC1(Cc2ccccc2Cl)CCOC(C)(C)C1)c1cccs1 (centres undefined) | -0.1 | . | -3.2 | -0.3 | -1.2 | . | . | .
CCOc1cc(-c2nc3ccccc3s2)ccc1O | 7.8 | . | 0.4 | 1.5 | 3.9 | . | . | .
O=S1(=O)C=C(Sc2nnc(-c3ccccc3)o2)c2ccccc21 | -0.6 | 95.8* | -5.5 | -2.2 | 34.5* | 2.4 | 94.0* | 98.4*
COc1cccc(-c2cc(=O)c3cc(NC(C)=O)ccc3[nH]2)c1 | . | -1.0 | 2.6 | 0.0 | 2.0 | 29.8* | . | .
CCC(=O)Nc1sc2c(c1C#N)CCC2 | -1.7 | -8.2 | 3.2 | 6.2 | -4.4 | 1.3 | . | .
Cc1ccc(CNC(=O)C(=O)NCC2OCCCN2S(=O)(=O)c2ccc(F)cc2)cc1 (centres undefined) | . | . | . | 0.8 | . | . | . | .
COc1ccc(NC(=O)/C(C#N)=C\c2cc(C)n(-c3ccc4c(c3)OCO4)c2C)cc1 | . | 6.9 | 5.0 | 5.0 | 29.7* | 24.0* | 72.9* | 92.6*
Nc1nnc(Sc2ccc(Cl)cc2[N+](=O)[O-])s1 | -1.8 | 14.9 | 0.9 | 0.8 | 64.7* | 5.5 | -4.5 | -10.9
CC1CCN(CCCNC(=O)c2cc3c(Cl)nc4ccccc4c3s2)CC1 | 2.6 | 9.7 | 11.2 | 5.0 | 34.3* | 3.0 | 4.3 | 71.1*
COc1cccc2c(SCC(=O)N/N=C/c3ccccc3)cc(C)nc12 | 8.0 | -9.9 | 15.1 | 3.6 | 4.7 | 3.5 | . | .
OC1(c2ccc(OC(F)F)cc2)CSC(=Nc2cccnc2)N1C1CC1 (centres undefined) | -0.6 | 2.5 | 16.8 | 9.4 | 28.8* | 3.6 | 5.0 | 30.6*
Cc1cc(SCC(=O)Nc2cccc(S(=O)(=O)NC3=NCCCCC3)c2)c(C)cc1Br | -3.3 | -13.5 | 1.3 | 1.2 | 25.5* | 2.2 | 1.1 | 30.9*
Clc1ccc(-n2nnnc2Sc2ncnc3sccc23)cc1 | . | 92.5* | 1.1 | 3.5 | 26.4* | 3.8 | 1.1 | 87.6*
Cc1[nH]c(=O)c(C(=O)/C=C/c2ccccc2F)c2c1CCCC2 | 2.7 | 6.9 | 17.3 | 3.8 | 49.9* | 22.6 | 17.5 | 95.8*
CC(C)(C)/C(O)=C/c1nc2cc(Cl)ccc2oc1=O | -0.2 | . | 5.1 | -1.4 | 36.9* | . | 8.4 | 78.3*
CC1CCC(C(C)C)C(OC(=O)CSc2nnc(N)s2)C1 (centres undefined) | -1.7 | -5.3 | 2.8 | -1.4 | -2.8 | 2.3 | . | .
CC(C)CNS(=O)(=O)c1ccc(CCC(=O)NCc2ccco2)cc1 | -1.1 | -15.8 | 2.4 | -2.5 | -2.5 | 3.8 | . | .
COc1ccc(OC)c(C2CC(=O)c3c([nH]c(C(=O)OC(C)C)c3C)C2)c1 (centres undefined) | . | 94.6* | 11.4 | 18.5 | 68.4* | 8.1 | 57.5* | 89.7*
CN1CCN(C(=S)Nc2ccc(Cl)c(Cl)c2)CC1 | . | 21.5 | 17.5 | -4.6 | 43.4* | 4.1 | 22.6 | 46.2*
Cc1cc[n+](C(C)C(=O)c2ccc(Cl)cc2)cc1 (centres undefined) | . | . | . | -2.7 | . | . | . | .
CC(C)C[C@H](NC(=O)OC(C)(C)C)c1nnc(SCC(=O)Nc2ccc(Br)cc2)o1 | -3.0 | -5.3 | 3.0 | -4.0 | 99.3* | 1.8 | -5.5 | -1.5
Cc1cccc(CS(=O)(=O)c2nnc([C@H](Cc3ccccc3)NC(=O)OC(C)(C)C)o2)c1 | . | 72.2* | 0.9 | 19.3 | 43.9* | 0.5 | 11.6 | 82.2*
Cc1ccc(OCC(=O)NNC(=S)NC(=O)C2CCCCC2)c(C)c1 | . | . | . | 3.3 | . | . | . | .
C=CCN1C(=O)/C(=C\c2ccc(Oc3nc(N4CCOCC4)nc(N4CCOCC4)n3)c(OC)c2)SC1=S | 5.4 | 1.4 | 4.0 | 3.6 | 4.3 | 2.4 | . | .
SMILES | bCat nuc transl | APP transl inh | BaF3 parental | IEC-6 cytotox | Ba/F3 V617F tox | MT stabilizer | BaF3 tox 2 | JAK2V617F conf
CCOc1ccc(NC2=NC(C)(C)N=C(N)N2)cc1 | -4.9 | -2.4 | 25.8 | -1.6 | 40.6* | 4.0 | 83.0* | 92.8*
CCC1CCCCN1C(=O)c1ccc(OC2CCN(C(=O)CCOC)CC2)cc1 (centres undefined) | . | . | . | 0.7 | . | . | . | .
Cc1cc(C(=O)N/N=C/c2cccc(OC(=O)c3cccc(Br)c3)c2)n[nH]1 | . | . | . | -4.9 | . | . | . | .
Cc1nc2c(-c3ccc(F)cc3)c(C)nn2c(C)c1CCC(=O)Nc1ccccc1F | 0.2 | . | -1.3 | -0.2 | 79.0* | . | -4.3 | 2.2
COC(=O)/C=C/c1ccc(OC(=O)OC)c(OC(=O)OC)c1 | 0.4 | 21.8 | 7.2 | 1.8 | 29.6* | 5.7 | 2.8 | 82.3*
CCCSc1cc(NCCOC(=O)CCC)c([N+](=O)[O-])c2nonc12 | -0.6 | 11.3 | 4.4 | -0.9 | -2.6 | 3.2 | . | .
O=C(c1cnc2ccc3ccccc3c2c1)c1cc(F)ccc1O | 3.9 | . | 16.0 | 2.8 | 26.3* | . | 17.7 | 39.5*
O=C(COc1cc(F)ccc1[N+](=O)[O-])NCCCc1ccccc1 | -0.5 | 6.4 | 7.7 | 3.9 | 3.7 | 3.1 | . | .
O=C(Cn1cc2c(n1)CCCCC2)Nc1ccccc1Br | 0.1 | . | -0.2 | -7.6 | -0.6 | . | . | .
Cn1cc(Br)c(C(=O)NNC(=O)Nc2ccccc2C(F)(F)F)n1 | 0.3 | 3.0 | -1.4 | 2.4 | 0.3 | 6.1 | . | .
Cc1c(C(=O)c2ccccc2)c(=O)n(C)c(=O)n1C | 0.1 | 4.8 | 3.9 | -4.7 | -3.2 | 2.2 | . | .
CC1CCCN(CCCN2C(=O)C3C(C(=O)Nc4cccc(Cl)c4)C4C=CC3(O4)C2C(=O)NC2CCCCC2)C1 (centres undefined) | . | . | . | -4.3 | . | . | . | .
O=C(c1ccco1)N(Cc1cc2ccccc2[nH]c1=O)CC1CCCO1 (centres undefined) | . | 9.7 | 1.1 | 10.1 | 68.5* | 1.4 | -2.3 | -4.1
CCCCC(=O)Nc1cc(OCC)c(NC(=S)NC)cc1OCC | -0.2 | -0.1 | 61.9* | 1.9 | 23.7* | 2.1 | . | .
Cc1ccccc1CN1CCC(CNC(=O)C2CCCN(c3ncnc4c3nc3n4CCCCC3)C2)CC1 (centres undefined) | . | . | . | 4.6 | . | . | . | .
Cc1ccccc1Nc1nc(N)nc(CCl)n1 | 1.0 | . | -5.0 | 13.9 | 37.1* | . | -2.6 | 9.0
CC(C)Cn1c(/C=N/Nc2nc3ccccc3[nH]2)nc2ccccc21 | -0.1 | 71.3* | 3.0 | -8.4 | 1.2 | 6.9 | . | .
CCOc1cc(N2CCOCC2)c(OCC)cc1NC(=O)CCS(=O)(=O)c1ccc(Cl)cc1 | -4.3 | 2.0 | 1.1 | -0.5 | -2.0 | 2.8 | . | .
O=C(c1ccc(F)cc1)N1CCC2(CC1)NCCc1[nH]cnc12 | . | . | . | 2.5 | . | . | . | .
CCS(=O)(=O)CCSc1nc(C)cc(C)c1C#N | -2.0 | 6.2 | 7.1 | -9.9 | 99.5* | 5.7 | -0.7 | -7.4

Bioassay records (PubChem)
